Values after ≈ are worked out from the molar mass of the structure shown. Active and inactive are the calls of the source. The calls are words filed in the database; no cut-off is given here.
Legend:
[1] = Selectivity index, ratio of CC50 for african green monkey Vero cells to IC50 for methicillin-resistant Staphylococcus aureus NRS 70; type: functional
Method in brief: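 Vero kidney epithelial cells were grown in DMEM/10% FBS, trypsinized, seeded at about 10% confluence and left overnight to adhere. They were then exposed to 2-fold serial compound dilutions in DMEM/FBS, and viability was read by MTT after overnight solubilization. SI = cytotoxic IC50 divided by MIC against MRSA.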

[2] = tested on: Klebsiella pneumoniae; assay: Antimicrobial activity against Klebsiella pneumoniae ATCC 33495 at >200 ug/ml by microbroth dilution method; type: functional
[3] = tested on: Staphylococcus aureus; assay: Antimicrobial activity against methicillin-resistant Staphylococcus aureus NRS 70 by microbroth dilution method; type: functional
[4] = tested on: Pseudomonas aeruginosa; assay: Antimicrobial activity against Pseudomonas aeruginosa PAO1 at >200 ug/ml by microbroth dilution method; type: functional
[5] = tested on: Enterococcus faecalis; assay: Antimicrobial activity against Enterococcus faecalis ATCC 33186 by microbroth dilution method; type: functional
[6] = molecular target: DNA gyrase (Escherichia coli, UniProt P0AES4+P0AES6); assay: Inhibition of Escherichia coli DNA gyrase assessed as supercoiled plasmid DNA formation after 30 mins by electrophoretic analysis; type: protein-complex assay
[7] = tested on: Staphylococcus aureus; assay: Antimicrobial activity against methicillin-sensitive Staphylococcus aureus ATCC 29213 by microbroth dilution method; type: functional
[8] = tested on: Escherichia coli; assay: Antimicrobial activity against Escherichia coli K-12 by microbroth dilution method; type: functional
[9] = tested on: Vero; assay: Cytotoxicity against african green monkey Vero cells assessed as reduction in cell viability by MTT assay; type: cell-based; details: Chlorocebus sabaeus
Method in brief: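 Vero kidney epithelial cells (ATCC CCL-81) in DMEM/10% FBS, trypsinized, seeded near 10% confluence, left overnight to adhere; medium swapped for DMEM/FBS with 2-fold serial compound dilutions.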

[10] = tested on: Mycobacterium tuberculosis; assay: Antimicrobial activity against Mycobacterium tuberculosis H37Rv by microbroth dilution method; type: functional
[11] = tested on: Escherichia coli; assay: Antimicrobial activity against tolC-deficient Escherichia coli by microbroth dilution method; type: functional
[12] = Inhibition of Escherichia coli topoisomerase 4 assessed as inhibition of decatenation of catenated kinetoplast DNA after 30 mins by electrophoretic analysis
[13] = Solubility of the compound in DMEM/FBS medium; type: physicochemical
Method in brief: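 Solubility limit estimated from 2-fold serial dilutions in DMEM with 5% FBS kept overnight at 37 °C; highest concentration with no visible precipitate taken.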

[14] = Inhibition of purified recombinant Escherichia coli topoisomerase 1 assessed as relaxation of supercoiled plasmid DNA after 30 mins by electrophoretic analysis
[15] = tested on: Staphylococcus aureus; assay: Antimicrobial activity against Staphylococcus aureus Newman; type: functional
[16] = tested on: Staphylococcus aureus; assay: Disruption of membrane potential in Staphylococcus aureus Newman assessed as […] at 4 times MIC using DiOC2(3) probe by fluorescence assay; type: functional
Method in brief: (§1)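 S. aureus Newman grown to OD600nm ≈ 0.3 in Mueller–Hinton II, stained with DiOC2(3) and run on flow cytometry; red/green fluorescence ratio gives membrane potential. CCCP positive control, vancomycin negative control.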

[17] = tested on: Staphylococcus aureus; assay: Bacteriostatic activity against Staphylococcus aureus Newman assessed as log reduction in bacterial cell count at 4 times MIC up to 24 hrs by time-kill assay relative to control; type: functional
[18] = tested on: Staphylococcus aureus; assay: Disruption of membrane potential in Staphylococcus aureus Newman assessed as […] using DiOC2(3) probe by fluorescence assay; type: functional; method in brief: as §1
[19] = tested on: Staphylococcus aureus; assay: Bactericidal activity against Staphylococcus aureus Newman assessed as log reduction in bacterial cell count at 4 times MIC at 6 hrs by time-kill assay relative to control; type: functional

SMILES	Selectivity Index [1]	MIC [2] [µg/mL]	MIC [3] [µg/mL]	MIC [4] [µg/mL]	MIC [5] [µg/mL]	IC50 [6] [µM]	MIC [7] [µg/mL]	MIC [8] [µg/mL]	IC50 [9] [µg/mL]	MIC [10] [µg/mL]	MIC [11] [µg/mL]	IC50 [12] [µM]	solubility [13] [µg/mL]	IC50 [14] [µM]	MIC [15] [µg/mL]	Activity [16]	LCK [17]	Activity [18]	LCK [19]
CCCCCCCCOc1ccccc1C1CC(=O)c2ccc(O)cc2O1 (stereo unspecified)	5.4	> 200	3.13 (≈ 8.49 µM)	> 200	1.56 (≈ 4.23 µM)	> 1000	12.5 (≈ 33.9 µM)	> 200	17 (≈ 46.1 µM)	> 200	> 200	> 1000	> 200	> 500					
CCCCCCOc1ccccc1C1CC(=O)c2ccc(O)cc2O1 (stereo unspecified)	15.7	> 200	1.56 (≈ 4.58 µM)	> 200	50 (≈ 147 µM)	> 1000	1.56 (≈ 4.58 µM)	> 200	24.5 (≈ 72 µM)	> 200	1.56 (≈ 4.58 µM)	> 1000	> 200	> 500					
CSc1ccc2c(c1)N(CCC1CCCCN1C)c1ccccc1S2 (stereo unspecified) [THIORIDAZINE]									5.3 (≈ 14.3 µM)										
CCCCCCCC1CC(=O)c2c(O)cc(O)cc2O1 (stereo unspecified)	10.5	> 200	3.13 (≈ 11.2 µM)	> 200	200 (≈ 719 µM)	> 1000	12.5 (≈ 44.9 µM)	> 200	33 (≈ 119 µM)	50 (≈ 180 µM)	1.56 (≈ 5.6 µM)	120	150 (≈ 539 µM)	> 500					
CN[C@H](CC(C)C)C(=O)N[C@H]1C(=O)N[C@@H](CC(N)=O)C(=O)N[C@H]2C(=O)N[C@H]3C(=O)N[C@H](C(=O)N[C@H](C(=O)O)c4cc(O)cc(O)c4-c4cc3ccc4O)[C@H](O)c3ccc(c(Cl)c3)Oc3cc2cc(c3O[C@@H]2O[C@H](CO)[C@@H](O)[C@H](O)[C@H]2O[C@H]2C[C@](C)(N)[C@H](O)[C@H](C)O2)Oc2ccc(cc2Cl)[C@H]1O [VANCOMYCIN]		> 200	< 0.2	> 200	0.78 (≈ 0.538 µM)		0.39 (≈ 0.269 µM)	100 (≈ 69 µM)			100 (≈ 69 µM)				0.8 (≈ 0.552 µM)	inactive			
CCCCCCCCOc1cc(O)cc(O)c1C(=O)C(C)CC (racemic)		> 200	1.56 (≈ 4.84 µM)	> 200	0.78 (≈ 2.42 µM)	> 1000	1.56 (≈ 4.84 µM)	> 200		100 (≈ 310 µM)	> 200	30		> 500					
CC(C)=CCCC(C)CC1CC(=O)c2ccc(O)cc2O1 (stereo unspecified)	9.2	> 200	3.13 (≈ 10.9 µM)	> 200	12.5 (≈ 43.3 µM)		6.25 (≈ 21.7 µM)	> 200	28.8 (≈ 99.9 µM)	200 (≈ 694 µM)	1.56 (≈ 5.41 µM)		> 200						
CCn1cc(C(=O)O)c(=O)c2ccc(C)nc21 [NALIDIXIC ACID]												806							
O=C(/C=C/c1ccc(N2CCCCC2)cc1)c1ccc(O)cc1O	5.3	> 200	3.13 (≈ 9.68 µM)	> 200	25 (≈ 77.3 µM)	> 1000	3.13 (≈ 9.68 µM)	> 200	16.7 (≈ 51.6 µM)	100 (≈ 309 µM)	12.5 (≈ 38.7 µM)	500	100 (≈ 309 µM)	> 500		Active	<=3	Dose-dependent effect	
N#CC(C#N)=NNc1cccc(Cl)c1 [CARBONYL CYANIDE M-CHLOROPHENYLHYDRAZONE]															6.25 (≈ 30.5 µM)				
CCCCCCCCCC1CC(=O)c2c(O)cc(O)cc2O1 (stereo unspecified)	2.8	> 200	3.13 (≈ 10.2 µM)	> 200	100 (≈ 326 µM)		100 (≈ 326 µM)	> 200	8.6 (≈ 28.1 µM)	100 (≈ 326 µM)	12.5 (≈ 40.8 µM)		> 200						
CC[C@H](C)C(=O)c1c(O)cc(O)cc1OC/C=C(\C)CCC=C(C)C [OLYMPICIN A]		> 200	1.56 (≈ 4.5 µM)	> 200				> 200				30		> 500		Active		Dose-dependent effect	
CCCCCc1cc(OC(=O)c2c(O)cc(O)cc2CCCCC)cc(O)c1C(=O)O														14					
CCCCCCCCCC1C/C(=N\O)c2c(O)cc(O)cc2O1 (stereo unspecified)	0.8	> 200	12.5 (≈ 38.9 µM)	> 200	6.25 (≈ 19.4 µM)		12.5 (≈ 38.9 µM)	> 200	10.1 (≈ 31.4 µM)	100 (≈ 311 µM)	> 200		37.5 (≈ 117 µM)						
C=CCOc1ccccc1/C=C/C(=O)c1ccc(O)cc1O	54.4	> 200	0.39 (≈ 1.32 µM)	> 200	12.5 (≈ 42.2 µM)		6.25 (≈ 21.1 µM)	> 200	21.2 (≈ 71.5 µM)	200 (≈ 675 µM)	3.13 (≈ 10.6 µM)	250	> 200	> 500					6
CCCCCCCCCC1C/C(=N\OCc2ccccc2)c2c(O)cc(O)cc2O1 (stereo unspecified)		> 200	> 200	> 200	50 (≈ 121 µM)		> 200	> 200		> 200	> 200								
CCCCCCC1C/C(=N\O)c2c(O)cc(O)cc2O1 (stereo unspecified)		> 200	6.25 (≈ 22.4 µM)	> 200	12.5 (≈ 44.7 µM)		6.25 (≈ 22.4 µM)	> 200		100 (≈ 358 µM)	3.13 (≈ 11.2 µM)								
CC1(C)C2CC=C(C3CC(=O)c4c(O)cc(O)cc4O3)C1C2 (stereo unspecified)		> 200	6.25 (≈ 20.8 µM)	> 200	12.5 (≈ 41.6 µM)		12.5 (≈ 41.6 µM)	> 200		200 (≈ 666 µM)	3.13 (≈ 10.4 µM)								
C=CCOc1ccccc1C1CC(=O)c2ccc(O)cc2O1 (stereo unspecified)		> 200	25 (≈ 84.4 µM)	> 200	50 (≈ 169 µM)		25 (≈ 84.4 µM)	> 200		100 (≈ 337 µM)	12.5 (≈ 42.2 µM)								
CCCCCCCCCC1CC(=O)c2c(OCOC)cc(OCOC)cc2O1 (stereo unspecified)		> 200	> 200	> 200	> 200		> 200	> 200		100 (≈ 253 µM)	> 200								
CC(C)=CCCC(C)CC1CC(=O)c2c(O)cc(O)cc2O1 (stereo unspecified)	8.6	> 200	3.13 (≈ 10.3 µM)	> 200	6.25 (≈ 20.5 µM)			> 200	27 (≈ 88.7 µM)	200 (≈ 657 µM)	1.56 (≈ 5.13 µM)		> 200			Active		Dose-dependent effect	
CCCCCCCC1C/C(=N\O)c2c(O)cc(O)cc2O1 (stereo unspecified)	3.1	> 200		> 200	6.25 (≈ 21.3 µM)			> 200	9.6 (≈ 32.7 µM)	100 (≈ 341 µM)			> 200						
CCCCCCC1CC(=O)c2ccc(O)cc2O1 (stereo unspecified)		> 200	> 200	> 200	> 200		> 200	> 200		50 (≈ 201 µM)	3.13 (≈ 12.6 µM)								
O=C1CC(CCc2ccccc2)Oc2cc(O)ccc21 (stereo unspecified)		> 200	50 (≈ 186 µM)	> 200	> 200		50 (≈ 186 µM)	> 200		100 (≈ 373 µM)	12.5 (≈ 46.6 µM)								
O=C1CC2(CCCC2)Oc2cc(O)ccc21		> 200	> 200	> 200	> 200		> 200	> 200		200 (≈ 916 µM)	100 (≈ 458 µM)								
CCCCCCOc1ccccc1/C=C/C(=O)c1ccc(O)cc1O	9.2	> 200	0.78 (≈ 2.29 µM)	> 200	1.56 (≈ 4.58 µM)	> 1000	3.13 (≈ 9.19 µM)	> 200	7.2 (≈ 21.2 µM)	> 200	> 200	60	> 200	> 500					
